ChEMBL document CHEMBL1134458, “Synthesis and structure-activity relationships of cetiedil analogues as blockers of the Ca(2+)-activated K+ permeability of erythrocytes” (J Med Chem, 2001)

What was measured:
[1] = (§1) Partition coefficient (logP); type: physicochemical; settings: octanol/water
How it was run: (§2)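 Calculated, not measured, for the free base by summing Mannhold/Rekker revised hydrophobic fragmental constants.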

[2] = species: Oryctolagus cuniculus; test: Inhibition of K+ loss from rabbit blood cells treated with [Ca2+] ionophore A-23187.; type: functional
How it was run: (§3)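 Rabbit red cells were stored at 4 °C for up to 4 days, then suspended at ~1% hematocrit in low-K⁺ saline (0.1 mM KCl, 1 mM CaCl₂, inosine, Tris, pH 7.4) at 37 °C. They were preincubated 40–60 min with compound from DMSO stock (120 min for one; 3 min for highly lipophilic ones). A23187 2 μM was added, and K⁺ loss was read by K⁺ electrode over 3 min. Total K⁺ came from digitonin lysis, and loss was expressed as % of control.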

[3] = as §1; type: physicochemical; settings: octanol/water; how it was run: as §2; remark: listed apart in the source
[4] = species: Oryctolagus cuniculus; test: Concentration required to cause 50% inhibition of K+ loss from rabbit blood cells treated with [Ca2+] ionophore A-23187; type: functional
How it was run: as §3, with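 “control. Assays were run ≥3 times, and IC50 was fitted by Hill equation (common nH, 100% maximum).” for “control.”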

Row | SMILES | logP [1] | logP ([1]; read-out: logP) | IC50 [2] [µM] | logP [3] | IC50 [4] [µM]
1 | O=C(OCCN1CCCCCC1)C(c1ccsc1)C1CCCCC1 (stereo unspecified) | 5.98 | 6.59 | 25 |  | 
2 | O=C(OCCN1CCCCCC1)C(c1ccccc1)c1ccsc1 (stereo unspecified) | 4.9 | 5.15 | 47 |  | 
3 | O=C(OCCN1CCCCCC1)c1cccc2ccccc12 | 5.18 | 5.16 | 222 |  | 
4 | O=C(OCCN1CCCCCC1)c1c2ccccc2cc2ccccc12 |  | 6.45 |  | 6.36 | 28
5 | O=C(OCCN1CCCCCC1)C(c1ccccc1)C1CCCCC1 (stereo unspecified) | 5.93 | 6.88 | 18 |  | 
6 | O=C(OCCN1CCCCCC1)C(c1ccccc1)(c1ccccc1)c1ccccc1 |  | 7.14 |  | 6.69 | 8.2
7 | O=C(OCCN1CCCCCC1)c1ccc2ccccc2c1 | 5.18 | 5.16 | 285 |  | 
8 | O=C(NCCN1CCCCCC1)C(c1ccsc1)C1CCCCC1 (stereo unspecified) | 5.11 | 5.15 | 75 |  | 
9 | O=C(OCCN1CCCCCC1)C1(Cc2ccc(F)cc2)c2ccccc2-c2ccccc21 | 7.32 | 7.92 |  |  | 
10 | O=C(CC(c1ccccc1)c1ccccc1)OCCN1CCCCCC1 | 5.67 | 5.96 | 43 |  | 
11 | O=C(CC(c1ccccc1)(c1ccccc1)c1ccccc1)OCCN1CCCCCC1 |  | 7.65 |  | 7.11 | 9.3
12 | O=C(OCCN1CCCCCC1)C12C[C@H]3C[C@@H](C1)C[C@@H](C2)C3 | 4.38 | 5.6 | 178 |  | 
13 | O=C(CC1CCCCC1)OCCN1CCCCCC1 | 4.93 | 5.18 | 290 |  | 
14 | O=C(OCCN1CCCCCC1)C(c1ccccc1)c1ccccc1 | 5.25 | 5.44 | 164 |  | 
15 | O=C(OCCN1CCCCCC1)C1(Cc2ccc([N+](=O)[O-])cc2)c2ccccc2-c2ccccc21 | 6.92 | 7.44 | 4.6 |  | 
16 | O=C(Cc1ccsc1)OCCN1CCCCCC1 | 3.55 | 3.45 | 142 |  | 
17 | O=C(OCCN1CCCCCC1)C(C1CCCCC1)C1CCCCC1 | 6.86 | 8.33 | 14 |  | 
18 | COc1ccc(CC2(C(=O)OCCN3CCCCCC3)c3ccccc3-c3ccccc32)cc1 | 7.09 | 7.75 | 2.8 |  | 
19 | O=C(OCCN1CCCCCC1)C1c2ccccc2-c2ccccc21 | 5.24 | 5.47 | 42 |  | 
20 | O=C(OCCN1CCCCCC1)C1(Cc2ccc(Cl)cc2)c2ccccc2-c2ccccc21 | 7.89 | 8.41 | 2.9 |  | 
21 | O=C(OCCCN1CCCCCC1)C(c1ccccc1)(c1ccccc1)c1ccccc1 |  | 7.65 |  | 6.4 | 9.2
22 | O=C(OCCN1CCCCCC1)C1(Cc2ccccc2)c2ccccc2-c2ccccc21 | 7.18 | 7.68 | 4 |  | 
23 | C(#CCC1(Cc2ccccc2)c2ccccc2-c2ccccc21)CN1CCCCCC1 | 9.1 |  |  | 7.9 | 1.5
24 | c1ccc(C(CCOCCN2CCCCCC2)(c2ccccc2)c2ccccc2)cc1 |  | 7.83 |  | 7.35 | 5.5
